Data on three compounds can be found in ChEMBL document CHEMBL4610083, “Kendomycin Cytotoxicity against Bacterial, Fungal, and Mammalian Cells Is Due to Cation Chelation” (J Nat Prod, 2020).

Structures are written as SMILES. Active and inactive are the calls of the source. The calls are words filed in the database; no cut-off is given here. Residues, ends and D or L forms follow the SMILES beside them. *: point of attachment. Cbz = O=C(OCc1ccccc1)*

Assay [1] can be described thus: Metal chelating activity assessed as compound-Fe3+ complex formation by UV-Vis spectrophotometric analysis. In outline: (§1)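 250 μM compound titrated with increasing metal concentrations and absorption spectra recorded. A320 measured in quadruplicate; averages fitted to a binding curve to give apparent Kapp.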
Assay [2] concerns HCT-116. Briefly: Inhibition of protein biogenesis in human HCT116 cells assessed as reduction in secreted protein level at 100 to 1000 nM preincubated for 30 mins followed by addition of 35S-labeled methionine/cysteine and measured after 90 mins by autoradiography. It counts as functional, cell-based. Put shortly:
(§2)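 HCT116 cells seeded at 0.5 × 10^6/well and grown 24 h at 37 °C, 5% CO2. Washed, then given compound in Met/Cys-free DMEM for 30 min at 37 °C. Pulsed with 100 μCi 35S-Met/Cys for 90 min. Total protein taken by RIPA extraction of the cell pellet; secreted protein by TCA precipitation of the medium. Gels exposed to phosphor screens and scanned.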

Assay [3] concerns Saccharomyces cerevisiae. The assay can be described thus: Antifungal activity against Saccharomyces cerevisiae assessed as reduction in microbial growth in presence of FeCl2. It counts as functional, organism-based. In outline:
(§3)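 Single-colony inhibition on solid medium, with or without 1 mM FeCl2 or 0.25 mM CuCl2 in the agar. Colonies washed off the plates with PBS and cell density read as A600. Inhibition curves fitted by regression.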

Assay [4] concerns HCT-116. Briefly: Antiproliferative activity against human HCT116 cells assessed as reduction in cell viability incubated for 72 hrs in presence of FeCl2 by AlamarBlue assay. It counts as functional, cell-based. In outline: (§4)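 HCT116 cells in McCoy's 5A with 10% FBS, seeded at 2500 cells/well. Dosed 16 h after plating, with or without 0.5 mM FeCl2 or 0.5 mM CuCl2. After 72 h, 10% resazurin added for 4 h, then fluorescence read (ex 580/em 620 nm). Viability given as % of carrier growth; curves from quadruplicate technical replicates.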
For orientation: Alamar Blue is a resazurin reagent that responds to reducing activity.

For assay [5], the system named is Proteasome. The assay can be described thus: Inhibition of proteosome in human K562 cells assessed as reduction in UbG76V-GFP degradation at 2.5 to 10 uM incubated for 4 hrs by flow cytometric analysis. Put shortly: (§5)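 K562 cells carrying a lentivirally integrated, TRE2-driven UbG76V-GFP reporter. Reporter induced with 1 μg/mL doxycycline (final) 16 h before compound. Cells treated with compound or carrier for 4 h, then GFP fluorescence measured by flow cytometry.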

Assay [6] relates to Proteasome. Briefly: Inhibition of proteosome in HEK293T cells assessed as reduction in UbG76V-GFP degradation at 250 nM incubated for 4 hrs by flow cytometric analysis. Conditions: Homo sapiens, HEK-293T. In general terms: Flow cytometry measures light scatter and fluorescence of single cells or particles in a stream.
Assay [7] can be described thus: Metal chelating activity assessed as compound-calcium complex formation by UV-Vis spectrophotometric analysis.
Assay [8] has as its system Bacillus subtilis. The assay can be described thus: Antibacterial activity against Bacillus subtilis assessed as reduction in microbial growth in presence of FeCl2 by serial dilution method. Format: functional, organism-based. In outline:
(§6)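 Mid-log cultures in LB back-diluted to low OD; 8-point compound serial dilution added, with or without freshly prepared 0.25 mM FeCl2 or 0.25 mM CuCl2. Incubation at 37 °C with orbital shaking at 1000 rpm. Cell density read as A600, duplicate data sets, inhibition curves fitted by regression.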

Assay [9] can be described thus: Metal chelating activity assessed as compound-Cu2+ complex formation by UV-Vis spectrophotometric analysis. Put shortly: as §1
Assay [10] has as its system HCT-116. The assay can be described thus: Antiproliferative activity against human HCT116 cells assessed as reduction in cell viability incubated for 72 hrs in presence of CuCl2 by AlamarBlue assay. Format: functional, cell-based. Put shortly: as §4
In assay [11] the test system is Bacillus subtilis. Briefly: Antibacterial activity against Bacillus subtilis assessed as reduction in microbial growth in presence of CuCl2 by serial dilution method. Format: functional, organism-based. In outline: as §6
Assay [12] can be described thus: Metal chelating activity assessed as compound-[…] complex formation by UV-Vis spectrophotometric analysis.
Assay [13] can be described thus: Metal chelating activity assessed as compound-Fe2+ complex formation by UV-Vis spectrophotometric analysis. In outline: as §1
The subject of assay [14] is Saccharomyces cerevisiae. Briefly: Antifungal activity against Saccharomyces cerevisiae assessed as reduction in microbial growth in presence of CuCl2. Format: functional, organism-based. Put shortly:
as §3

Assay [15] in a line: Binding affinity to Cu2+ ion assessed as compound-Cu2+ formation by 1H NMR spectroscopy.
Assay [16] in a line: Binding affinity to Fe2+ ion assessed as compound-Fe2+ formation by 1H NMR spectroscopy.
Assay [17] concerns HCT-116. Briefly: Inhibition of protein biogenesis in human HCT116 cells assessed as reduction in total protein level at 100 to 1000 nM preincubated for 30 mins followed by addition of 35S-labeled methionine/cysteine and measured after 90 mins by autoradiography. It counts as functional, cell-based. In outline: as §2
Assay [18] deals with HCT-116. Briefly: Inhibition of protein biogenesis in human HCT116 cells assessed as reduction in total protein level preincubated for 30 mins followed by addition of 35S-labeled methionine/cysteine and measured after 90 mins by autoradiography. Format: functional, cell-based. In outline:
(§7)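 HCT116 cells seeded at 0.5 × 10^6 per well and grown 24 h at 37 °C, 5% CO2. After two washes, compound in DMEM lacking Met/Cys was added for 30 min at 37 °C, then 100 μCi 35S-Met/Cys for a further 90 min. Secreted protein was recovered from medium by TCA precipitation, total protein by RIPA extraction of washed cells. Gels were read by phosphor screen imaging.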

Assay [19] concerns HCT-116. The assay can be described thus: Inhibition of protein biogenesis in human HCT116 cells assessed as reduction in secreted protein level preincubated for 30 mins followed by addition of 35S-labeled methionine/cysteine and measured after 90 mins by autoradiography. It counts as functional, cell-based. Put shortly:
as §7

In assay [20] the test system is Proteasome. Briefly: Inhibition of proteosome in human K562 cells assessed as reduction in UbG76V-GFP degradation at 2 uM incubated for 4 hrs by flow cytometric analysis. Put shortly:
as §5

`CC1=C2O[C@]3(O)C=C2C(=C(O)C1=O)[C@@H]1O[C@H](CC[C@H](C)/C=C(\C)C[C@@H](C)C[C@@H]3C)[C@H](C)[C@H](O)[C@H]1C`: the Activity result in assay [1], in [9] and in [13] was “Dose-dependent effect” throughout. Further, the Kapp in [1] was 76 µM; in [9], 48 µM; in assay [13] it was 19 µM. The inhibition entry in the assay on HCT-116 [2], in the assay on Proteasome [5], in the assay on Proteasome [6] and with HCT-116 [17] was “inactive” throughout. Besides, the result (in the assay with Saccharomyces cerevisiae [3]; in the assay on HCT-116 [4]; in assay [7]; in the assay on Bacillus subtilis [8]; in the assay with Bacillus subtilis [11]; in assay [12]) was inactive. The result in the assay with Saccharomyces cerevisiae [14] was inactive. For the same compound, the result (with HCT-116 [10]; in assay [15]; in assay [16]) was Active.

Regarding `C[C@@H]1C[C@@H]([C@H](O)CC2CC(=O)NC(=O)C2)C(=O)[C@@H](C)C1`, the inhibition result in the assay on HCT-116 [18] and in the assay with HCT-116 [19] was “Active” throughout.

For the compound `CC(C)C[C@@H](C=O)NC(=O)[C@H](CC(C)C)NC(=O)[C@H](CC(C)C)NC(=O)OCc1ccccc1` (Cbz-Leu-Leu-Leu-aldehyde), the inhibition entry with Proteasome [6] and in the assay on Proteasome [20] was “Active” each time.
